In the EternaBench riboswitch data:

System: MS2 coat protein
Assay: apparent Kd, MS2 coat protein; higher = weaker binding; RNA-MaP array; FMN 200 µM where present
Outline: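 Each design was made on Illumina sequencing-chip clusters by stalled E. coli RNA polymerase and titrated with SNAP-549-labelled MS2 coat protein from 0.7 or 1.5 nM, doubling to 3 µM, in the absence and then the presence of constant ligand. The buffer was 100 mM Tris-HCl pH 7.5, 80 mM KCl, 4 mM MgCl2, BSA, DTT, yeast tRNA and Tween-20. The apparent Kd is the median of filtered per-cluster fits of binding curves, with green signal normalised to red-channel RNA signal and control-cluster median Fmax.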

[1] = designed as: OFF switch for flavin mononucleotide, no ligand
[2] = ligand present: flavin mononucleotide, designed as: OFF switch for flavin mononucleotide
[3] = designed as: ON switch for flavin mononucleotide, no ligand
[4] = ligand present: flavin mononucleotide, designed as: ON switch for flavin mononucleotide

Sequence	apparent Kd [1] [nM]	apparent Kd [2] [nM]	apparent Kd [3] [nM]	apparent Kd [4] [nM]
AAAUUUAACGAAGGAUAUGCUGACAUGAGGAUCACCCAUGUGUGCCUUGUGUUACUGAUUAGGUUGCAGAAGGUCGUAUACAUA	230	948	–	–
AAAAAGUCAGGAUAUAGCAAAGGUCACGAAAGUGACAAAGGCUAGAAGGGACAUGAGGAUCACCCAUGUAAAAA	31	39.1	–	–
AUUGUAUAGGAAGGAUAUAGAAUAUUAUUUUAACAUGAGGAUCACCCAUGUAACCUUAUGUGUAGCUAGAAGGUCCAUUUAUUA	99.6	150	–	–
AAUAAGGUCACAGGAUAUACUACAUCCAAUGCGGUAGAAGGGUGACACUUACUGUGCAGACAUGAGGAUCACCCAUGUAACCAC	–	–	53	10.4
GUAGCACAUGAAAAUAUAACAUGAGGAUCACCCAUGUGUUAUGAGGAUAUGGAUGUGAAGUUAAUCCAGAAGGCAUUAUGCUAC	–	–	21.5	11.7
GGAUAGUGAGGAUAUCGAUGUUAGGAGGAGUAGAUAGGAGGCGAGAAGGCACAUGAGGAUCACCCAUGUAUGGA	58.7	45.5	–	–
GGACGUCUCAUUAACAUGAGGAUCACCCAUGUCGAUAGACAUGAGGAUAUGGAUCCGAAUCGGAUCCAGAAGGCAUGGACGUCC	–	–	1170	72.4
UGUUACUAGUAAGGAUAUACUUGCAAUUAGCUUGUAGAAGGUACAGUCUUUUGUAUAACAUGUUUACAUGAGGAUCACCCAUGU	–	–	10.4	9.05
AAAACAUACCGAGGAUAUUCAUAUAAUAAAUAAACAUGAGGAUCACCCAUGUGGCGAAAGCCUAGGGAGAAGGCGGAAUGCUAA	–	–	149	31.8
GCAACGCUUGACAUGAGGAUCACCCAUGUUAGAUUGUUAUGUCAGGAUAUAGUCUAGAAACUAGACUAGAAGGGAUAUGUUGCU	–	–	269	44.2
GCUGACGAUGUAGGAUAUCUCGACGAUAAGUCGAGAGAAGGACAUGAGGAUCACCCAUGUCUCAAAACGUCAGCGAGGAAACUC	16.4	17.4	–	–
AAUAUGUUGCAGAAGGCUAUAUUGUUGUAGUACCUCAUGACAUGAGGAUCACCCAUGUUUUUGUUGGAGGAUAUGCAAUAUAUU	7.32	7.07	–	–
GUAAAUGGUAUGGCUUCGACCACACAGGAUAUGAAAAUGUACAUGAGGAUCACCCAUGUUCUGAAUCAGAAGGGUGAUGGACGG	–	–	20.7	6.74
AAUUAGGUCACAGGAUAUACAACAACCAAUGCUGUAGAAGGGUGACACAUACUUAGCUGACAUGAGGAUCACCCAUGUAACCAC	–	–	31.4	8.87
AAAUUGCUAGAGGAUAUCGGAUAGGAUCUAUUACGAGAAGGUUGGACAUGAGGAUCACCCAUGUUCUGUUGGGA	23.8	23.5	–	–
GUUAGUUAAGGAUAUACAGGGAGCCGCGGCGUCUCGCCGCAACAUGAGGAUCACCCAUGUAGAAGGUAGCCAUU	31.3	66.6	–	–
AGGGAGUGAGGAUAUACGAAAUAAAAAGAAGGAAAAAAAGAGUAGAAGGCACAUGAGGAUCACCCAUGUGAGAA	22	19.5	–	–
ACGGCUAACCCAGUUUAAAUCUCAAGAAGGGUACACUGGGCAAGGUACAUGAGGAUCACCCAUGUACAGGAUAUUGAGAUGAGA	25.6	45.4	–	–
CCACAGAUAGGAUAUACUGGGUGGGAUAAAUAUUUCCUGUGACAUGAGGAUCACCCAUGUAGAAGGAUCACAAG	38.2	42.4	–	–
AACAACUCUGUGAGGAUAUGCAAUUGUUGAUCAAGGCAGAAGGCACAUGAGGAUCACCCAUGUUCCUACAAGGG	47.3	110	–	–
CCCAAACUUGGGCUUGGCGGUGCAUAGGAUAUCCUUGGACAUGAGGAUCACCCAUGUACAACUGUGGAGAAGGGUGCAGGGCCU	–	–	31.2	8.61
UGAUAGGACAGAGGAUAUACGUAUAUUCUCCUAAACAUGAGGAUCACCCAUGUAGAAGGCUGUCCUAUCUAAGUCGGAAACGAC	5.4	23.4	–	–
UUGGUAUUCGUAGGAUAUCUGUCGCCACCGUGUGGAGAAGGACGAACAUGAGGAUCACCCAUGUAUCAUGGUGUGGGCGUUGUC	100	106	–	–
AUUUAUGGCCAGAAGGACAUGAGGAUCACCCAUGUAGGAUAUGGACGAUUUUGCUCGGCGGUUUUUUUAGGAAGCACCGGUGGU	–	–	12.4	7.14
UUGCACGUCGUAGGAUAUGUAGGAUAUUCCUACAUGAGGAUCACCCAUGUUGACAUGGAAGAAGGACAGAAGGACGAUGUCCAU	–	–	686	10.9
GGAUAGGACAGAGGAUAUACAGAUAGGAUCUACUAUCAAACAGUCCUUACAUGAGGAUCACCCAUGUAGAAGGCUGUCCUAUCG	19.4	87.4	–	–
UCCUGGCAAGGAUAUACAUGAGGAUCACCCAUGUGGAGUCGAUGCUGAAUUCUAUUGUGUAGAAGGUGCCUUUC	49.1	62.3	–	–
CACAAGAAAGUCGAAGGUUGAAGUAGAAGGUUUAUAACAUGACAUGAGGAUCACCCAUGUGCCAAGAAGGAUAUGCUUUAAUCG	11.4	9.43	–	–

Sequence	apparent Kd [1] [nM]	apparent Kd [2] [nM]	apparent Kd [3] [nM]	apparent Kd [4] [nM]
AGCAGACGAGGAUAUAGAUGGAAUGACAUGAGGAUCACCCAUGUGAUCGAUCUAUUGGGUUUAGAAGGUGUCUGCU	15.2	15.4	–	–
UUGGCCGUCGUAGGAUAUGUAGGAUAUUCCUACAUGAGGAUCACCCAUGUUGACAUGGAAGAAGGACAGAAGGACGAUGUCCAU	–	–	365	4.87
UUUUCGAACCGAGGAUAUCCUUAUAAGAAACAUGAGGAUCACCCAUGUAAAGGGAAUUAUUUGAAGGAGAAGGCGGAUUUUGUU	–	–	50.1	32
CCUAAGGAGGCAGGAUAUAGUGUGGUGGCCGGGCUCCCACGGCGAGCGGCACUAGAAGGGUCGUUACAUGAGGAUCACCCAUGU	–	–	12.7	11.6
ACAAAUUACUACCAGACAUGAGGAUCACCCAUGUCUCCACCCAGAAGGGCGACUCUGAGCACAGCGCAGGAUAUGGGUGUUCCA	–	–	59.8	13.5
GGAUAGGACAGAGGAUAUACGUGCUAGAGAUACUAGCAAAAUUCCCUCACAUGAGGAUCACCCAUGUAGAAGGCUGUCCUAUCG	5.68	49.6	–	–
CGUUGUGAAGAGGAUAUCCAACAAAGUUGUCAAGGAGAAGGCUUCACAUGAGGAUCACCCAUGUUAUGCCUUAU	18.2	80.2	–	–
AUUGUAAUGUCAGGAUAUAUUAUAUUUUACAUAGUAGAAGGGAUAAUUAUACUCAUGUACAUGAGGAUCACCCAUGUUAAAUAU	–	–	179	29.6
GAAUAGGCAGGAUAUACAUGAGGAUCACCCAUGUGCCGGCGAAAGGUACGUUCGAAAGGUAGAAGGGCCUAAAC	78.6	288	–	–
AGUCGGAGCAGAGGAUAUACAUGAGGAUCACCCAUGUAAAUGAAAGAUAAGCUGGAAACAGCAAUGUAGAAGGCUGCUCCGACA	19.2	91.6	–	–
AGGAAGUUAGGAUAUGCUGCUCGUCACUUGCGUGAUGAGUAGCAGAAGGGACAUGAGGAUCACCCAUGUAAAGA	36.8	21.9	–	–
GAUUGAGAGCAGGAUAUCUUAGAAAUGUAUGAAAGAGAAGGGCUCACAUGAGGAUCACCCAUGUGGUCCUAGAU	32.7	256	–	–
UGUUGUAUUACAGGAUAUCUAUUGUAUUUAUUUAGAGAAGGGUAUUCACAUGAGGAUCACCCAUGUAUAUACGAGGAAGUUGUG	–	–	63.9	70.8
AGAGACCUCACAGGAUAUGCUGGACUUUGUCCAGCAGAAGGGUGAAAACAUGAGGAUCACCCAUGUAUGGUCUCCAAAUUUAAA	–	–	186	12.1
AUUAAUUAAUUAAUACAUGAGGAUCACCCAUGUAAUAAGAUCUAGGAUAUCAGCUCGAUUAGAGCUGAGAAGGAGAUCACAUGU	–	–	46.8	39.5
GAUAGGACAGAGAAGGACGUGGCUAGAGAUACUAGCAUAAAGGUCCAAACAUGAGGAUCACCCAUGUAGGAUAUCUGUCCUAUC	6.59	8.89	–	–
AUGGAUAUCACAGGAUAUGCUAAGGAUACCUUAGCAGAAGGGUGAUCCAUCCUAUGGCUGCACAUGAGGAUCACCCAUGUGUCC	–	–	124	11.8
UGGGACGUGGGAGGAUAUCGGCCUGUAACAGUACGAGAAGGCCCAGUCCAAUAACAGACGGACAUGAGGAUCACCCAUGUCUCA	–	–	43.2	14.3
CGAGGUGGAGUGAGGAUAUCGUGUUCGAAAGAACGUGAGAAGGCACAUGAGGAUCACCCAUGUGAUUCAGCUCG	24.6	69.4	–	–
UAUUUACAUGAGGAUCACCCAUGUUAGGAUAUGUUUCUAUCGUCGAAAGAUGAUAUUUGCAGAAGGGACAUUAU	20.5	23.3	–	–
GCCUAGCCCAAGCCCACGGCAUCACAGGAUAUGCCGAUAACAUGAGGAUCACCCAUGUCAACUCCGCAGAAGGGUGAUAUCGUG	–	–	75.9	10
GAGCUCGAUGAGAAGGGUUACAUGAGGAUCACCCAUGUCGACCUUGGCGUAACAGGAUAUCAUCGGGCUCAGUGCGUUGACACA	29.2	171	–	–
GGUCGCAAGUAAGGAUAUGCCUAGGAAACCUAGGCAGAAGGUACAUGAGGAUCACCCAUGUUAACGCAAAGCGAAUAAGCGACC	15.8	21.5	–	–
AGAAACUACGAGAAGGACAUGUGGUCCUUCUAAAACAUGAGGAUCACCCAUGUAGGAUAUCGUAGUUUCAGGAUCGUGAGAUCA	35.5	7.27	–	–
AGGAGGUUAGGAUAUGCUGCUCGUCACUUGCGUGAUGAGUAGCAGAAGGAACAUGAGGAUCACCCAUGUAAAAA	30.2	31.9	–	–
AUAGCUCUCUAGAAGGUCCAACCAGUAUUCCAUCAGGUAAAUACGGUAGGGAGGAUAUGGGACAUGAGGAUCACCCAUGUGUAG	–	–	42.2	25.2
CUGGUUGUCGAGGAUAUGUCCCGGCUCGCUGACGCAGAAGGCGACACAUGAGGAUCACCCAUGUCGGUUCGCGU	20.1	21.8	–	–
